From ChEMBL document CHEMBL3286275, “Identification of 1-{2-[4-chloro-1'-(2,2-dimethylpropyl)-7-hydroxy-1,2-dihydrospiro[indole-3,4'-piperidine]-1-yl]phenyl}-3-{5-chloro-[1,3]thiazolo[5,4-b]pyridin-2-yl}urea, a potent, efficacious and orally bioavailable P2Y(1) antagonist as an antiplatelet agent” (Bioorg Med Chem Lett, 2014) come the findings set out here.

Data set [1] deals with Liver microsome. Nature of the data set: Metabolic stability in human liver microsomes assessed as compound remaining. Type of data set: ADME. Put shortly:
(§1)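 Liver microsome stability: percent of compound remaining after incubation with […] (3 µM microsomes in some cases).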

The subject of another data set is Platelet. Description: Inhibition of ADP-induced platelet aggregation in platelet-rich human plasma. Type of data set: functional. In outline: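 Human platelet-rich plasma; aggregation triggered by 10 µM ADP; IC50 determined.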
The target in data set [2] is T1, P2Y purinoceptor 1 (Homo sapiens, UniProt P47900). Nature of the data set: Antagonist activity at P2Y1 receptor in human platelets by FLIPR assay in presence of 2-methylthio-ADP. In outline: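 Washed human platelets with endogenous P2Y1; calcium signalling read by FLIPR with reduced protein (~0.1% BSA); agonist 2-methylthio-ADP at 1 µM; IC50 given as mean ± SD.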
T1 sequence (P47900 whole entry): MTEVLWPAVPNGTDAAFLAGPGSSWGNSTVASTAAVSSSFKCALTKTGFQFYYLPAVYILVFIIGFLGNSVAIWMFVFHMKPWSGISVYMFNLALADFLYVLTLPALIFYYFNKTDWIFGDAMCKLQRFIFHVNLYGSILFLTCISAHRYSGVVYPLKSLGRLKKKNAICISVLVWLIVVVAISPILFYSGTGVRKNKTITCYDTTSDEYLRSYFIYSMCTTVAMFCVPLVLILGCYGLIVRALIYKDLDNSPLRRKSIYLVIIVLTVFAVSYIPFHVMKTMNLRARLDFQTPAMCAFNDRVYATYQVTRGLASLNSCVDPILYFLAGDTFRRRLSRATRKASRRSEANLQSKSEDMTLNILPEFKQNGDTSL

Data set [3] has as its system Liver microsome. Nature of the data set: Metabolic stability in rat liver microsomes assessed as compound remaining. Type of data set: ADME. In outline:
as §1

Data set [4] is described as follows: Aqueous solubility of the compound at pH 6.5. Type of data set: physicochemical. Particulars: aqueous medium. In outline:
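Aqueous solubility taken on crystalline material: free base at pH 6.5, mono-methanesulfonic acid salt at pH 3.9.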

In data set [5] the target is T1, P2Y purinoceptor 1. Description: Binding affinity to P2Y1 receptor in human platelets.
In data set [6] the test system is Liver microsome. Description: Metabolic stability in human liver microsomes assessed as GSH adduct formation. The data set is classed as ADME. In outline: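 Human liver microsomes incubated with glutathione to detect reactive intermediates; GSH adduct (M+GSH) measured as percent.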

Values after ≈ are worked out from the molar mass of the structure shown.

Consider `CC(C)(C)CN1CCC2(CC1)CN(c1ccccc1NC(=O)Nc1ccc(OC(F)(F)F)cc1)c1c(O)ccc(F)c12`, for which the Stability in the data set on Liver microsome [1] is 78%; with Liver microsome [3], 70%. In addition, the IC50 amounted to 920 nM with Platelet and 0.37 nM at P2Y purinoceptor 1 [2].
Turning to `CC(C)(C)CN1CCC2(CC1)CN(c1ccccc1NC(=O)Nc1ccc(C(F)(F)F)cc1)c1c(O)ccc(Cl)c12`, the Stability with Liver microsome [1] and with Liver microsome [3] was 93% in each case. Also, the values for the IC50 in the data set on Platelet and at P2Y purinoceptor 1 [2] were 400 nM and 0.08 nM, respectively.
Consider `COC(=O)c1ccc(O)c2c1C1(CCN(CC(C)(C)C)CC1)CN2c1ccccc1NC(=O)Nc1ccc(OC(F)(F)F)cc1`, for which the Stability in the data set with Liver microsome [1] is listed as 48%; in the data set with Liver microsome [3] it was 57%. The IC50 in the data set on Platelet was 700 nM; on P2Y purinoceptor 1 [2] it was 0.15 nM.
`CC(C)(C)CN1CCC2(CC1)CN(c1ccccc1NC(=O)Nc1ccc(OC(F)(F)F)cc1)c1c(O)ccc(C(F)(F)F)c12`: the Stability in the data set with Liver microsome [1] is on record as 100%; in the data set on Liver microsome [3], 98%. The IC50 in the data set with Platelet turned out to be 130 nM; on P2Y purinoceptor 1 [2], 0.14 nM.
Turning to `CC(C)(C)CN1CCC2(CC1)CN(c1ccccc1NC(=O)Nc1ccc(OC(F)(F)F)cc1)c1c(O)cccc12`, the Stability is listed as 80% in the data set on Liver microsome [1], 87% in the data set with Liver microsome [3] and “Unstable” with Liver microsome [6]. The concentration in solution in data set [4] (solubility) was 30 µg/mL (≈ 52.8 µM). For the same compound, the IC50 with Platelet is 1600 nM; on P2Y purinoceptor 1 [2], 0.23 nM. This compound returned a Ki at P2Y purinoceptor 1 [5] of 4 nM.
